Assay: organ radiation dose estimates, OLINDA 2.0, ICRP-103
Assay type: in vivo, human
Procedure, shortened: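 Whole-body PET-MR ran as nine scans to 214 min. Organ VOIs were drawn in AMIDE, giving decay-corrected %IA per VOI; remainder = whole body minus measured organs. TIACs came from the EXM exponential model (OLINDA 1.1). Per-participant organ doses were computed in OLINDA 2.0 with 73 kg adult male or 60 kg female models. Effective dose (mSv) = organ absorbed doses × ICRP-103 tissue weighting factors.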

COC(=O)[C@@H](N)CC(=O)Nc1ccc2c(c1)Cc1cc([18F])ccc1-2 [[^18F]RP-115, methyl N^4-(7-[^18F]fluoro-9H-fluoren-2-yl)asparaginate]
Estimated dose, Thyroid (Female n=4, mean±SD): 0.0239±0.0171 mGy/MBq
Estimated dose, Urinary bladder wall (Female n=4, mean±SD): 0.0516±0.0371 mGy/MBq
Estimated dose, Uterus (Female n=4, mean±SD): 0.0573±0.0514 mGy/MBq
Effective dose (whole body) (M1 (326 MBq)): 6.65 mSv
Estimated absorbed dose, Adrenals (M1 (326 MBq)): 13.5 mGy
Estimated absorbed dose, Brain (M1 (326 MBq)): 5.47 mGy
Estimated absorbed dose, Colon, left (M1 (326 MBq)): 5.63 mGy
Estimated absorbed dose, Colon, right (M1 (326 MBq)): 4.95 mGy
Estimated absorbed dose, Esophagus (M1 (326 MBq)): 5.18 mGy
Estimated absorbed dose, Eyes (M1 (326 MBq)): 2.26 mGy
Estimated absorbed dose, Gallbladder wall (M1 (326 MBq)): 10.3 mGy
Estimated absorbed dose, Heart wall (M1 (326 MBq)): 9.25 mGy
Estimated absorbed dose, Kidneys (M1 (326 MBq)): 70.7 mGy
Estimated absorbed dose, Liver (M1 (326 MBq)): 17.5 mGy
Estimated absorbed dose, Lungs (M1 (326 MBq)): 17.0 mGy
Estimated absorbed dose, Osteogenic cells (M1 (326 MBq)): 2.80 mGy
Estimated absorbed dose, Pancreas (M1 (326 MBq)): 5.93 mGy
Estimated absorbed dose, Prostate (M1 (326 MBq)): 3.21 mGy
Estimated absorbed dose, Rectum (M1 (326 MBq)): 3.35 mGy
Estimated absorbed dose, Red marrow (M1 (326 MBq)): 3.48 mGy
Estimated absorbed dose, Salivary glands (M1 (326 MBq)): 2.64 mGy
Estimated absorbed dose, Small intestine (M1 (326 MBq)): 17.2 mGy
Estimated absorbed dose, Spleen (M1 (326 MBq)): 24.9 mGy
Estimated absorbed dose, Stomach wall (M1 (326 MBq)): 5.27 mGy
Estimated absorbed dose, Testes (M1 (326 MBq)): 2.11 mGy
Estimated absorbed dose, Thymus (M1 (326 MBq)): 14.7 mGy
Estimated absorbed dose, Thyroid (M1 (326 MBq)): 4.36 mGy
Estimated absorbed dose, Urinary bladder wall (M1 (326 MBq)): 3.68 mGy
Effective dose (whole body) (M2 (289 MBq)): 4.65 mSv
Estimated absorbed dose, Adrenals (M2 (289 MBq)): 12.3 mGy
Estimated absorbed dose, Brain (M2 (289 MBq)): 2.94 mGy
Estimated absorbed dose, Colon, left (M2 (289 MBq)): 5.05 mGy
Estimated absorbed dose, Colon, right (M2 (289 MBq)): 4.10 mGy
Estimated absorbed dose, Esophagus (M2 (289 MBq)): 4.39 mGy
Estimated absorbed dose, Eyes (M2 (289 MBq)): 1.91 mGy
Estimated absorbed dose, Gallbladder wall (M2 (289 MBq)): 6.09 mGy
Estimated absorbed dose, Heart wall (M2 (289 MBq)): 33.5 mGy
Estimated absorbed dose, Kidneys (M2 (289 MBq)): 74.2 mGy
Estimated absorbed dose, Liver (M2 (289 MBq)): 10.1 mGy
Estimated absorbed dose, Lungs (M2 (289 MBq)): 2.65 mGy
Estimated absorbed dose, Osteogenic cells (M2 (289 MBq)): 2.33 mGy
Estimated absorbed dose, Pancreas (M2 (289 MBq)): 44.4 mGy
Estimated absorbed dose, Prostate (M2 (289 MBq)): 2.91 mGy
Estimated absorbed dose, Rectum (M2 (289 MBq)): 2.77 mGy
Estimated absorbed dose, Red marrow (M2 (289 MBq)): 2.76 mGy
Estimated absorbed dose, Salivary glands (M2 (289 MBq)): 2.20 mGy
Estimated absorbed dose, Small intestine (M2 (289 MBq)): 4.04 mGy
Estimated absorbed dose, Spleen (M2 (289 MBq)): 9.84 mGy
Estimated absorbed dose, Stomach wall (M2 (289 MBq)): 5.89 mGy
Estimated absorbed dose, Testes (M2 (289 MBq)): 2.02 mGy
Estimated absorbed dose, Thymus (M2 (289 MBq)): 5.86 mGy
Estimated absorbed dose, Thyroid (M2 (289 MBq)): 2.40 mGy
Estimated absorbed dose, Urinary bladder wall (M2 (289 MBq)): 4.70 mGy
Effective dose (whole body) (M3 (70.3 MBq)): 1.25 mSv
Estimated absorbed dose, Adrenals (M3 (70.3 MBq)): 2.34 mGy
Estimated absorbed dose, Brain (M3 (70.3 MBq)): 0.810 mGy
Estimated absorbed dose, Colon, left (M3 (70.3 MBq)): 0.970 mGy
Estimated absorbed dose, Colon, right (M3 (70.3 MBq)): 0.900 mGy
Estimated absorbed dose, Esophagus (M3 (70.3 MBq)): 1.00 mGy
Estimated absorbed dose, Eyes (M3 (70.3 MBq)): 0.450 mGy
Estimated absorbed dose, Gallbladder wall (M3 (70.3 MBq)): 1.53 mGy
Estimated absorbed dose, Heart wall (M3 (70.3 MBq)): 1.84 mGy
Estimated absorbed dose, Kidneys (M3 (70.3 MBq)): 12.4 mGy
Estimated absorbed dose, Liver (M3 (70.3 MBq)): 2.85 mGy
Estimated absorbed dose, Lungs (M3 (70.3 MBq)): 3.35 mGy
Estimated absorbed dose, Osteogenic cells (M3 (70.3 MBq)): 0.557 mGy
Estimated absorbed dose, Pancreas (M3 (70.3 MBq)): 1.15 mGy
Estimated absorbed dose, Prostate (M3 (70.3 MBq)): 0.724 mGy
Estimated absorbed dose, Rectum (M3 (70.3 MBq)): 0.702 mGy
Estimated absorbed dose, Red marrow (M3 (70.3 MBq)): 0.692 mGy
Estimated absorbed dose, Salivary glands (M3 (70.3 MBq)): 0.536 mGy
Estimated absorbed dose, Small intestine (M3 (70.3 MBq)): 1.93 mGy
Estimated absorbed dose, Spleen (M3 (70.3 MBq)): 2.65 mGy
Estimated absorbed dose, Stomach wall (M3 (70.3 MBq)): 0.984 mGy
Estimated absorbed dose, Testes (M3 (70.3 MBq)): 0.477 mGy
Estimated absorbed dose, Thymus (M3 (70.3 MBq)): 1.58 mGy
Estimated absorbed dose, Thyroid (M3 (70.3 MBq)): 0.830 mGy
Estimated absorbed dose, Urinary bladder wall (M3 (70.3 MBq)): 2.00 mGy
Effective dose (whole body) (M4 (153 MBq)): 2.62 mSv
Estimated absorbed dose, Adrenals (M4 (153 MBq)): 5.67 mGy
Estimated absorbed dose, Brain (M4 (153 MBq)): 2.17 mGy
Estimated absorbed dose, Colon, left (M4 (153 MBq)): 2.46 mGy
Estimated absorbed dose, Colon, right (M4 (153 MBq)): 2.15 mGy
Estimated absorbed dose, Esophagus (M4 (153 MBq)): 2.06 mGy
Estimated absorbed dose, Eyes (M4 (153 MBq)): 1.08 mGy
Estimated absorbed dose, Gallbladder wall (M4 (153 MBq)): 3.76 mGy
Estimated absorbed dose, Heart wall (M4 (153 MBq)): 3.73 mGy
Estimated absorbed dose, Kidneys (M4 (153 MBq)): 31.2 mGy
Estimated absorbed dose, Liver (M4 (153 MBq)): 5.85 mGy
Estimated absorbed dose, Lungs (M4 (153 MBq)): 5.53 mGy
Estimated absorbed dose, Osteogenic cells (M4 (153 MBq)): 1.28 mGy
Estimated absorbed dose, Pancreas (M4 (153 MBq)): 3.39 mGy
Estimated absorbed dose, Prostate (M4 (153 MBq)): 1.60 mGy
Estimated absorbed dose, Rectum (M4 (153 MBq)): 1.64 mGy
Estimated absorbed dose, Red marrow (M4 (153 MBq)): 1.54 mGy
Estimated absorbed dose, Salivary glands (M4 (153 MBq)): 1.26 mGy
Estimated absorbed dose, Small intestine (M4 (153 MBq)): 6.45 mGy
Estimated absorbed dose, Spleen (M4 (153 MBq)): 8.39 mGy
Estimated absorbed dose, Stomach wall (M4 (153 MBq)): 2.22 mGy
Estimated absorbed dose, Testes (M4 (153 MBq)): 1.09 mGy
Estimated absorbed dose, Thymus (M4 (153 MBq)): 5.87 mGy
Estimated absorbed dose, Thyroid (M4 (153 MBq)): 2.28 mGy
Estimated absorbed dose, Urinary bladder wall (M4 (153 MBq)): 2.61 mGy
Effective dose (whole body) (Male n=4, mean±SD): 0.0179±0.0018 mSv/MBq
Estimated dose, Adrenals (Male n=4, mean±SD): 0.0386±0.0043 mGy/MBq
Estimated dose, Brain (Male n=4, mean±SD): 0.0132±0.0029 mGy/MBq
Estimated dose, Esophagus (Male n=4, mean±SD): 0.0147±0.0011 mGy/MBq
Estimated dose, Eyes (Male n=4, mean±SD): 0.00678±0.00029 mGy/MBq
Estimated dose, Gallbladder wall (Male n=4, mean±SD): 0.0248±0.0048 mGy/MBq
Estimated dose, Heart wall (Male n=4, mean±SD): 0.0488±0.0449 mGy/MBq
Estimated dose, Kidneys (Male n=4, mean±SD): 0.214±0.034 mGy/MBq
Estimated dose, Left colon (Male n=4, mean±SD): 0.0162±0.0017 mGy/MBq
Estimated dose, Liver (Male n=4, mean±SD): 0.0419±0.0082 mGy/MBq
Estimated dose, Lungs (Male n=4, mean±SD): 0.0363±0.0193 mGy/MBq
Estimated dose, Osteogenic cells (Male n=4, mean±SD): 0.00825±0.00031 mGy/MBq
Estimated dose, Pancreas (Male n=4, mean±SD): 0.0527±0.0676 mGy/MBq
Estimated dose, Prostate (Male n=4, mean±SD): 0.0102±0.0003 mGy/MBq
Estimated dose, Rectum (Male n=4, mean±SD): 0.0101±0.0005 mGy/MBq
Estimated dose, Red marrow (Male n=4, mean±SD): 0.0101±0.0005 mGy/MBq
Estimated dose, Right colon (Male n=4, mean±SD): 0.0141±0.0010 mGy/MBq
Estimated dose, Salivary Glands (Male n=4, mean±SD): 0.00791±0.0003 mGy/MBq
Estimated dose, Small intestine (Male n=4, mean±SD): 0.0341±0.0169 mGy/MBq
Estimated dose, Spleen (Male n=4, mean±SD): 0.0508±0.0194 mGy/MBq
Estimated dose, Stomach wall (Male n=4, mean±SD): 0.0163±0.0029 mGy/MBq
Estimated dose, Testes (Male n=4, mean±SD): 0.00684±0.00028 mGy/MBq
Estimated dose, Thymus (Male n=4, mean±SD): 0.0316±0.0122 mGy/MBq
Estimated dose, Thyroid (Male n=4, mean±SD): 0.0121±0.0028 mGy/MBq
Estimated dose, Urinary bladder wall (Male n=4, mean±SD): 0.0183±0.0073 mGy/MBq
